Experimental data from ChEMBL document CHEMBL1138071, “Design and synthesis of noncompetitive metabotropic glutamate receptor subtype 5 antagonists” (Bioorg Med Chem Lett, 2006).
Activity calls are given as the source filed them. No cut-off for these calls is given here.

Columns and labels:
[1] = target: Metabotropic glutamate receptor 5 (Rattus norvegicus) (UniProt P31424); assay: Inhibition of [3H]MPEP binding to mGluR5 in rat brain membrane at 100 uM; assay type: cell membranes
[2] = target: Metabotropic glutamate receptor 5 (Homo sapiens, UniProt P41594); assay: Antagonist activity against mGluR5 expressed in CHO cells assessed as inhibition of agonist-induced phosphoinositide hydrolysis; assay type: functional, cell-based
[3] = target: Metabotropic glutamate receptor 5 (Rattus norvegicus, UniProt P31424); assay: Inhibition of [3H]MPEP binding to mGluR5 in rat brain membrane; assay type: cell membranes
Procedure, shortened: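 Rat brain membranes spun twice at 30,000g for 10 min, resuspended in ice-cold 50 mM Tris–HCl pH 7.0 with 1% BSA. Displacement by 10 drug concentrations run three times. Incubated 2.5 h at 4 °C to steady state, then filtered over PEI-presoaked glass-fibre filters.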

[4] = target: Metabotropic glutamate receptor 5 (Rattus norvegicus) (UniProt P31424); conditions: Brain, Membrane, 10 uM

Sequence of Metabotropic glutamate receptor 5 (Rattus norvegicus, UniProt P31424) (P31424 whole entry): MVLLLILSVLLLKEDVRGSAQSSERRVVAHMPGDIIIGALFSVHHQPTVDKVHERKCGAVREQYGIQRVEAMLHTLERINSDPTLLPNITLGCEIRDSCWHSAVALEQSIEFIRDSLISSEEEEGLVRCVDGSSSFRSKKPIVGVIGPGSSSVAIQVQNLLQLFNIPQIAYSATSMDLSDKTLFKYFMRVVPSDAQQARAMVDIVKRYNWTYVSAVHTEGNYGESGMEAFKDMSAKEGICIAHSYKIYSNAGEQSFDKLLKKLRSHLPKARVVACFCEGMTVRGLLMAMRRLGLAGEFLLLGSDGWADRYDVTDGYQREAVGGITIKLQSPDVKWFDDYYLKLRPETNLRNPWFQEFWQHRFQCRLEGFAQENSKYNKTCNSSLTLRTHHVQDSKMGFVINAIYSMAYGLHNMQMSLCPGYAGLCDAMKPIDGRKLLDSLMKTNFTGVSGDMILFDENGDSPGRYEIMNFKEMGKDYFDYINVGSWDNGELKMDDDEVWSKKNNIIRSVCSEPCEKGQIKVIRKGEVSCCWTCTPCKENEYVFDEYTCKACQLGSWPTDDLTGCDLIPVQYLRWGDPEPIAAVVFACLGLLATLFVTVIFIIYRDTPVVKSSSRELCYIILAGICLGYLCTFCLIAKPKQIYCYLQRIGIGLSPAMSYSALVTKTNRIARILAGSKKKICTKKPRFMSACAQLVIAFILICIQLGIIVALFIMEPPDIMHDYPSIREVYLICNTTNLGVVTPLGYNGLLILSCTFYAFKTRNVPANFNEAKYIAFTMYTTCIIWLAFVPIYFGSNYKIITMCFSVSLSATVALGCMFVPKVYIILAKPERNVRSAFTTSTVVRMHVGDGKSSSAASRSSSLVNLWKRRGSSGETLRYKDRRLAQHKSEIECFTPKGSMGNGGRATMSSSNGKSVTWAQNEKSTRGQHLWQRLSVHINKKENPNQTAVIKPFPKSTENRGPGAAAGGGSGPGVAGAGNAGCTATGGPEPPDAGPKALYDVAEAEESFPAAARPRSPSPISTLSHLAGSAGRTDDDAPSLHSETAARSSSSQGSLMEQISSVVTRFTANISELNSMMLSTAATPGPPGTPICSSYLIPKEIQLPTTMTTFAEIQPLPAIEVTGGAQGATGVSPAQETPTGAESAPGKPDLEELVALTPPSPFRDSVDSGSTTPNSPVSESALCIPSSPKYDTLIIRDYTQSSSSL
Sequence of Metabotropic glutamate receptor 5 (Homo sapiens, UniProt P41594) (P41594 whole entry): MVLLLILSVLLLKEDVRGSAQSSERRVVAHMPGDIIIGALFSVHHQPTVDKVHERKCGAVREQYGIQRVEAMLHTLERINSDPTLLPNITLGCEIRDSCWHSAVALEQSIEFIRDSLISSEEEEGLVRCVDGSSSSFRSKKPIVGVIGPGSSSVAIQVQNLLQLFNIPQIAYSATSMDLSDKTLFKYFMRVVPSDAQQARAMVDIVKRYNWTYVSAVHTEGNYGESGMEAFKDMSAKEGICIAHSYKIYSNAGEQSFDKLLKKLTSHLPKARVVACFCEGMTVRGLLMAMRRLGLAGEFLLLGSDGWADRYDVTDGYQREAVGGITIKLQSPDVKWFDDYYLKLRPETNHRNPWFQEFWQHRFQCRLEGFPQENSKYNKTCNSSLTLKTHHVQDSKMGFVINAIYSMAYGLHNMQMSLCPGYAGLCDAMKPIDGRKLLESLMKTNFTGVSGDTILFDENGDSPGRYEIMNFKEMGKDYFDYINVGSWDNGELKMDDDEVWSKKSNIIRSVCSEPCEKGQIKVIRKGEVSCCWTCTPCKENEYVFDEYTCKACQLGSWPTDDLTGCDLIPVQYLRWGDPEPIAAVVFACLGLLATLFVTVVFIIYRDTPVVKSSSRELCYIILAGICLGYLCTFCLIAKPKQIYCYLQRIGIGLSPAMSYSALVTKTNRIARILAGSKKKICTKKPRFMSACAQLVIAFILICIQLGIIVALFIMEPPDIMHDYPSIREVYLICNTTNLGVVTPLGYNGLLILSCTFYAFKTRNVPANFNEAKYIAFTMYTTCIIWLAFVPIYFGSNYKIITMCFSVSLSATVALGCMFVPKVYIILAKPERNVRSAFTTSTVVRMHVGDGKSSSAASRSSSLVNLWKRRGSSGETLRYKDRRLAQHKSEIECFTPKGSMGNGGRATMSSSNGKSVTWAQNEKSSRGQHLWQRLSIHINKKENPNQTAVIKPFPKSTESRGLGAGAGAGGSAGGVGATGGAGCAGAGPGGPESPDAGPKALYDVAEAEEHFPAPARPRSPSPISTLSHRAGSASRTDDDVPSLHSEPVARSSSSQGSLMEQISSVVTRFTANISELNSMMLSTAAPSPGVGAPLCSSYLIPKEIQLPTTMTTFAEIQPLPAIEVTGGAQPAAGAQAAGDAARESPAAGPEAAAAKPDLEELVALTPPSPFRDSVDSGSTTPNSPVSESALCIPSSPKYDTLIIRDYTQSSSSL
Sequence of Metabotropic glutamate receptor 5 (Rattus norvegicus) (P31424 21-1203 limits assumed): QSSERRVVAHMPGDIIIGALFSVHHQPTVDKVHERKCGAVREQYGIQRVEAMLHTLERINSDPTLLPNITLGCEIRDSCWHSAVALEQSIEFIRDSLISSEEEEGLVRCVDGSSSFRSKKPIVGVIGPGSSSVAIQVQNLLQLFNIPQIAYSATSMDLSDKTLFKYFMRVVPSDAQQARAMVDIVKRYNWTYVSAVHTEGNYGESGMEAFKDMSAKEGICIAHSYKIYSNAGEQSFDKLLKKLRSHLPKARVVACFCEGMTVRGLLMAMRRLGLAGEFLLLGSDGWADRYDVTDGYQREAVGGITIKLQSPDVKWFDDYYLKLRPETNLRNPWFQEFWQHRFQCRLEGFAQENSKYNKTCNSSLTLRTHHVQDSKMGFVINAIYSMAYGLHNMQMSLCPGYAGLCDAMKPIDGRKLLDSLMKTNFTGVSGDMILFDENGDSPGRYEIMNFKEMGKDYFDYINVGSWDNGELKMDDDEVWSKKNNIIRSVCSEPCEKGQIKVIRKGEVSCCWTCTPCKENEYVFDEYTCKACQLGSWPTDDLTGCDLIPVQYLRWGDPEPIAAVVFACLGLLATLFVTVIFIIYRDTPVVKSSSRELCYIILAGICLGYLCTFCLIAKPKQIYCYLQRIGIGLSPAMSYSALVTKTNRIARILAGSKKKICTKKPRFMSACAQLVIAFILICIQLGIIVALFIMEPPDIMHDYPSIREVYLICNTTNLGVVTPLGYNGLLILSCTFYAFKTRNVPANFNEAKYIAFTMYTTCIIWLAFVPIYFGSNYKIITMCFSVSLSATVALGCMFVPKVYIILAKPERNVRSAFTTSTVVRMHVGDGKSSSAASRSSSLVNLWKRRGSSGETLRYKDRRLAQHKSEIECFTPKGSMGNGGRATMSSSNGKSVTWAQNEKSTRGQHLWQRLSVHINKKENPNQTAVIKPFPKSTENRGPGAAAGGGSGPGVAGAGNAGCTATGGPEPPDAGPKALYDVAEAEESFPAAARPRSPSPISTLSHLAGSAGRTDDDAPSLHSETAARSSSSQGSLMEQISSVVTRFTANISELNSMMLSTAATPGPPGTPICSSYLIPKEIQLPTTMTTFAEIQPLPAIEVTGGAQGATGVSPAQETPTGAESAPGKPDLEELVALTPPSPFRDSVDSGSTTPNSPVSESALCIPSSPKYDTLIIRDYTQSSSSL

Row | SMILES | Activity [1] | IC50 [3] | further results
1 | Cc1cccc(CNc2ccccc2)n1 | inactive |  | 
2 | Cc1cccc(NC(=O)c2cccc(I)c2)n1 |  | 1.08 µM | IC50 [2]: 10.8 µM
3 | Cc1cccc(NC(=O)c2cccc(-c3ccccc3)c2)n1 |  | 7.3 µM | IC50 [2]: 18.3 µM
4 | Cc1cccc(NC(=O)c2ccc3ccccc3c2)n1 | inactive |  | 
5 | Cc1ccc(O)c(/N=N/c2ccccc2)n1 |  | 1.17 µM | 
6 | Cc1cccc(NC(=O)c2cccc(/C=C/c3ccccc3)c2)n1 | inactive |  | 
7 | Cc1csc(NC(=O)c2cccnc2)n1 | inactive |  | 
8 | Cc1cccc(NC(=O)c2cccc(C(F)(F)F)c2)n1 |  | 18.7 µM | 
9 | Cc1cccc(NC(=O)c2cccnc2)n1 | inactive |  | 
10 | Cc1cccc(NC(=O)c2cccc(OCCc3ccccc3)c2)n1 |  | 23.6 µM | 
11 | Cc1cccc(NCc2ccccc2)n1 | inactive |  | 
12 | COc1cccc(C(=O)Nc2nc(C)cs2)c1 |  | 9.1 µM | 
13 | Cc1cccc(NC(=O)c2cccc(C#N)c2)n1 |  | 0.33 µM | IC50 [2]: 5.33 µM
14 | Cc1cccc(NC(=O)c2cccc(Cl)c2)n1 |  | 1.73 µM | inhibition [4]: 66%
15 | O=C(Nc1cccc(Cl)n1)c1cccc(Cl)c1 |  | 1.53 µM | IC50 [2]: 12.7 µM
16 | Cc1cccc(NC(=O)c2cccc(Br)c2)n1 |  | 0.65 µM | IC50 [2]: 5.48 µM
17 | Cc1csc(NC(=O)c2cccc(Cl)c2)n1 |  | 5.49 µM | IC50 [2]: 15 µM
18 | Cc1cccc(NC(=O)C2CCCN(C)C2)n1 (centres undefined) | inactive |  | 

Row | SMILES | Activity [1] | IC50 [3] | further results
19 | Cc1ccc(S(=O)(=O)N2CCCC(C(=O)Nc3cccc(C)n3)C2)cc1 (centres undefined) |  |  | inhibition [1]: 31%
20 | Cc1cccc(NC(=O)c2ccccc2)n1 |  | 35 µM | 
21 | Cc1cccc(NC(=O)c2cccc(Oc3ccccc3)c2)n1 |  | 57 µM | 
22 | Cc1cccc(NC(=O)C2CCCN(Cc3cccc(Cl)c3)C2)n1 (centres undefined) |  |  | inhibition [1]: 31%
23 | Cc1cccc(NC(=O)c2cccc(S(C)(=O)=O)c2)n1 | inactive |  | 
24 | Cc1cccc(/C=C/c2ccccc2)n1 |  | 1.08 µM | 
25 | Cc1cccc(NC(=O)C2CCCN(Cc3ccccc3)C2)n1 (centres undefined) |  |  | inhibition [1]: 14%
26 | Cc1csc(NC(=O)c2ccccc2)n1 |  | 65 µM | 
27 | Cc1cccc(NC(=O)c2ccccc2Cl)n1 | inactive |  | 
28 | Cc1cccc(NC(=O)c2ccc(Cl)cc2)n1 | inactive |  | 
29 | Cc1cccc(NC(=O)c2cccc3ccccc23)n1 |  | 62.8 µM | 
30 | O=C(Nc1ccccn1)c1ccccc1 |  | 95.4 µM | 
31 | Cc1cccc(NC(=O)c2cccc(OCc3ccccc3)c2)n1 |  | 33 µM | 
32 | COc1cccc(C(=O)Nc2cccc(C)n2)c1 |  | 9.76 µM | IC50 [2]: 46 µM
33 | Cc1cccc(NC(=O)c2cccc(OS(C)(=O)=O)c2)n1 |  | 83.6 µM | 
34 | Cc1cccc(C(=O)Nc2cccc(C)n2)c1 |  | 1.84 µM | IC50 [2]: 5.9 µM
35 | Cc1ccc(S(=O)(=O)Nc2cccc(C)n2)cc1 | inactive |  | 
